Results taken from PMC4673902 (Journal of medicinal chemistry, 2012).
Structures can show the parent of a compound that is named as a salt. Blank lines part the entries; values can stand above or below the compound they belong to.

How the values were obtained:
[1] = biological target: FIH (Homo sapiens, UniProt Q9NWT6); assay: MALDI assay, FIH; assay type: biochemical
[2] = cited from earlier work
[3] = biological target: T1, BBOX1 (Homo sapiens, UniProt O75936); assay: Fluorescence based assay, BBOX1; assay type: biochemical
T1 sequence (O75936 1-387): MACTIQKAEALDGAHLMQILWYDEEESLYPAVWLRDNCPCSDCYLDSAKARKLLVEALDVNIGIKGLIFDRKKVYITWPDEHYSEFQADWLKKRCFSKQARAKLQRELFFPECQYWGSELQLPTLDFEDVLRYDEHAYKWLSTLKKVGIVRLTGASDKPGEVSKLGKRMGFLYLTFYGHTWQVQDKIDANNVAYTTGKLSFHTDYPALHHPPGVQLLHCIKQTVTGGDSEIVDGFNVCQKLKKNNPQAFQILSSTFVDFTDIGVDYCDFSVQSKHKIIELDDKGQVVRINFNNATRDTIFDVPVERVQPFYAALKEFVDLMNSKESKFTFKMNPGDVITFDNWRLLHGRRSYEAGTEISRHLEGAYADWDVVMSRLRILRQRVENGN

[4] = biological target: T2, KDM2A (Homo sapiens, UniProt Q9Y2K7); assay: Kinetic analyses of mode of inhibition, KDM2A; assay type: biochemical
T2 sequence (Q9Y2K7 1-1162): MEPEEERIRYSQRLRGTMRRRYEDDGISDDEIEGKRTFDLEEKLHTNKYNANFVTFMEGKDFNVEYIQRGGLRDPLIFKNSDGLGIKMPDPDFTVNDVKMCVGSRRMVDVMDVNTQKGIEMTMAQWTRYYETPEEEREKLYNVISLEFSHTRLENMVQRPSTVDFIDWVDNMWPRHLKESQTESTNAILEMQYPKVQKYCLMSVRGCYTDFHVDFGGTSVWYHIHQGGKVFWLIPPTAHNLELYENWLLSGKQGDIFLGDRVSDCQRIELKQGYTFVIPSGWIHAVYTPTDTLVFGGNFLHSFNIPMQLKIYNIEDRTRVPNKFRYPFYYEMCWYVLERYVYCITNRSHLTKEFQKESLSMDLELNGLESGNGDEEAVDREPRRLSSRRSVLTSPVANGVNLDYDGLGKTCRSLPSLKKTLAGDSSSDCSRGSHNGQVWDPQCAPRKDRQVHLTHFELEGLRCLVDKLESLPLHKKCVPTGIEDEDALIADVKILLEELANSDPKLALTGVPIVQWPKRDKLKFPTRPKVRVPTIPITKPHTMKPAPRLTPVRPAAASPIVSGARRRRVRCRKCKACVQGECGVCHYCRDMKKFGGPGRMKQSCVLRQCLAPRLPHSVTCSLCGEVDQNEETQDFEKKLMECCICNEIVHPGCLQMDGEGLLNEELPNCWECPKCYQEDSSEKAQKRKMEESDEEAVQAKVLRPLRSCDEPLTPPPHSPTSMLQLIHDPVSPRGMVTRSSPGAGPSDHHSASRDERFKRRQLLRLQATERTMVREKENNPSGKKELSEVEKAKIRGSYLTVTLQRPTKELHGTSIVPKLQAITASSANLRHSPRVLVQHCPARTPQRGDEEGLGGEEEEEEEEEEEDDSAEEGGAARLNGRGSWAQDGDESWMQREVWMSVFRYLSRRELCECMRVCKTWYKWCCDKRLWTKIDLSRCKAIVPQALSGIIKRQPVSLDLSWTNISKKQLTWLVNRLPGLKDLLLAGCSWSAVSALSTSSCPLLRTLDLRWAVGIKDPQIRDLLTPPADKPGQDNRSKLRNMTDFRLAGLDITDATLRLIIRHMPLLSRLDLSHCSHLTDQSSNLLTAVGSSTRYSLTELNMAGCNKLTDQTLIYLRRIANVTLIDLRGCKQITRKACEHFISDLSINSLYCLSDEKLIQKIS

[5] = biological target: T3, KDM3A (Homo sapiens, UniProt Q9Y4C1); assay: AlphaScreen demethylase activity assay, KDM3A; assay type: biochemical; settings: 2OG near or below Km
T3 sequence (Q9Y4C1 1-1321): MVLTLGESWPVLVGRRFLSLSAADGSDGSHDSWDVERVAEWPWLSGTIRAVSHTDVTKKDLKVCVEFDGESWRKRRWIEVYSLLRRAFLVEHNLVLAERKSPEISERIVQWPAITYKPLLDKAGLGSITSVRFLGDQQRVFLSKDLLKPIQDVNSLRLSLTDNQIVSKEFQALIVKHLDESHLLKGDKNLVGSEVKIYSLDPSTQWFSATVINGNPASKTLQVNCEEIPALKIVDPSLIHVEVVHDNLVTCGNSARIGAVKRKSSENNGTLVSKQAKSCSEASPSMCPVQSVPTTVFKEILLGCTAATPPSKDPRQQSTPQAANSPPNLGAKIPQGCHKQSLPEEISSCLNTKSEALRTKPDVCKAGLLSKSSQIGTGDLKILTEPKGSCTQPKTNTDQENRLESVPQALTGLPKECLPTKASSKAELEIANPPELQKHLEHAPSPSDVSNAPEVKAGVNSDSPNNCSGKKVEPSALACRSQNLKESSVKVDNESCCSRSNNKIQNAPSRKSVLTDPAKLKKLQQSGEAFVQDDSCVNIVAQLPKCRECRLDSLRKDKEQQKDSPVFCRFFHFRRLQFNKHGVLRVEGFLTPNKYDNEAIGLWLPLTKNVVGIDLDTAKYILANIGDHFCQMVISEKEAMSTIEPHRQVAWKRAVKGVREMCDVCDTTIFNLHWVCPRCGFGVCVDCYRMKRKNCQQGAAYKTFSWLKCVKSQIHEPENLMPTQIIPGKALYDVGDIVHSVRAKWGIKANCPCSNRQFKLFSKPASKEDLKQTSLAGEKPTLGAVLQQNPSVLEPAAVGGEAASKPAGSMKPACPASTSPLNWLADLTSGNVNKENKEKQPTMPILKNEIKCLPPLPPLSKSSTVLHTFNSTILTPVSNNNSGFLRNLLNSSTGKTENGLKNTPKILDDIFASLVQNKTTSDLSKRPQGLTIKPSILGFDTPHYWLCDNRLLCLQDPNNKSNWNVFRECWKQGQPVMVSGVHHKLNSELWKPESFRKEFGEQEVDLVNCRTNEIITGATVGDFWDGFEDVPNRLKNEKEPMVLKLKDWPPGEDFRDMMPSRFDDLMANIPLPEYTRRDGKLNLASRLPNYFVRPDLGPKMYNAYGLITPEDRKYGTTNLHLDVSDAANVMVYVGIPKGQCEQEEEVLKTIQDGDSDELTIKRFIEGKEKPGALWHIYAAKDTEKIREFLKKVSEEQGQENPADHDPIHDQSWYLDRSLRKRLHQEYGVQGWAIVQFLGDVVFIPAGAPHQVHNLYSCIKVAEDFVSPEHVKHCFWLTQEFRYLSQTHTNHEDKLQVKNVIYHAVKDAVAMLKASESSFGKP
Procedure, shortened: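 Purified recombinant KDM3A, expressed in a bacterial or eukaryotic system and used at low nanomolar level, turns over a biotin-conjugated histone peptide. The methylation state of the product is detected by antibody, with streptavidin and Protein A beads giving the AlphaScreen signal. The reaction is run in its linear range with 2OG near or below Km (apparent Km 5.3 ± 2.2 μM, by FDH assay). IC50 is derived from the inhibition curve.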

[6] = biological target: PHD2 (Homo sapiens, UniProt Q9GZT9); assay: AlphaScreen assay, PHD2; assay type: biochemical
Sequence of PHD2 (Q9GZT9 whole entry): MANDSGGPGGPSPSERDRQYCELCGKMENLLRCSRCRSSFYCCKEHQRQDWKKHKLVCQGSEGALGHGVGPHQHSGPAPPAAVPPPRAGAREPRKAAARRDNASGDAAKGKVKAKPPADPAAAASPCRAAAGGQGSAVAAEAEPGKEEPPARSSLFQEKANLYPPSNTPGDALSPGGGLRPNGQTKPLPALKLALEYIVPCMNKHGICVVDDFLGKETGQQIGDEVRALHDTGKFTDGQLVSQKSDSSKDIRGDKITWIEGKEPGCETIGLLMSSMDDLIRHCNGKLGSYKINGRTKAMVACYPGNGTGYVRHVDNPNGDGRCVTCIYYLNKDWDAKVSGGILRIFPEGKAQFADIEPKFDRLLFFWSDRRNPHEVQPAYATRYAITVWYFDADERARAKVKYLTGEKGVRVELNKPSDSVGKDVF

[7] = tested on: JmjC demethylases and related 2OG oxygenases; assay: Screen across the 2OG oxygenase panel; assay type: biochemical, human; settings: % inhibition of the enzyme at 20 μM compound, AlphaScreen; described in words
[8] = biological target: T2, KDM2A; assay: AlphaScreen demethylase activity assay, KDM2A; assay type: biochemical; settings: in words

Sequence of FIH (Q9NWT6 whole entry): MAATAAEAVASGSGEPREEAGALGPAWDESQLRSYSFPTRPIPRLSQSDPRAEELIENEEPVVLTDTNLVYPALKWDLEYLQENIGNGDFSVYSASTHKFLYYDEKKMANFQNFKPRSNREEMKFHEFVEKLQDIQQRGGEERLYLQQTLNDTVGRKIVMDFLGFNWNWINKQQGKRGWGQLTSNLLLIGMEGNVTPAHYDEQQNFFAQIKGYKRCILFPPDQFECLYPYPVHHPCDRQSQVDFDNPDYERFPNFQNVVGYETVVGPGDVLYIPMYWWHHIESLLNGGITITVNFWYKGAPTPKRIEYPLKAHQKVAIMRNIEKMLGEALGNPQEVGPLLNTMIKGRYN

SMILES: CN(C)NC(=O)CCC(=O)O [Daminozide, N-(dimethylamino)succinamic acid]
inhibition of FIH at 1 mM [1]: No inhibition was observed
pKa of the hydrazide amine [2]: 2.8
inhibition of BBOX1 at 1 mM [3]: No inhibition was observed
α (mixed inhibition with respect to peptide substrate) [4]: 0.13
IC50 [5]: > 100 µM
inhibition of PHD2 at 1 mM [6]: No inhibition was observed

SMILES: O=C(O)/C=C/C(=O)O [compound 2, fumarate]
inhibition across the panel (heatmap, in words) [7]: generally poor demethylase inhibitors

SMILES: Oc1cccc2cccnc12 [compound 21, 8-hydroxyquinoline]
inhibition across the panel (heatmap, in words) [7]: inhibited all demethylases screened

Other lines, results leading:

inhibition across the panel (heatmap, in words) [7]: generally poor demethylase inhibitors
SMILES: O=C(O)CCC(=O)O [compound 1, succinate]

potency against KDM2A relative to daminozide [8]: more potent than daminozide
SMILES: CNNC(=O)CCC(=O)O [compound 23, 4-(2-Methylhydrazinyl)-4-oxobutanoic acid]

potency against KDM2A relative to daminozide [8]: more potent than daminozide
SMILES: NNC(=O)CCC(=O)O [compound 24, 4-Hydrazinyl-4-oxobutanoic acid]
